Measurements published in ChEMBL document CHEMBL4513216, “Probing the Open Global Health Chemical Diversity Library for Multistage-Active Starting Points for Next-Generation Antimalarials” (ACS Infect Dis, 2020).

test: Toxicity liver stage against HepG2, at 10uM; format: cell-based; parameters: test concentration 10 uM, cell line HepG2-A16-CD81EGFP; details: human, HepG2-A16-CD81EGFP cells; read-out: INHIBITION
Outline: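 Uninfected HepG2-A16-CD81EGFP cells, 3 × 10^3 per well, 1536-well, plated on prespotted compound at 10 μM final, parasite-free screening media added to match infected plates; puromycin 10 μM positive, DMSO 0.5% negative; run in parallel with 48 h PbLuc assay at 37 °C, 5% CO2; viability by CellTiter-Glo luminescence, normalized to controls.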

In order of rising cytotoxicity at 10 µM:
1. Cn1cc(CN2CCn3cc(CNC(=O)CC4CC4)nc3C2)cn1  -83.3%
2. CN(C)C(=O)c1cnc2n1CCN(Cc1cccc(C#N)c1)C2  -77.3%
3. CN(Cc1ccco1)[C@@H]1CN(CC2CCOCC2)[C@@H]2CCCO[C@H]12  -76.4%
4. O=C(CC1CC1)NCc1cn2c(n1)CN(Cc1nccs1)CC2  -74.1%
5. Cn1ncc2c1C(COCC1CC1)CN(S(C)(=O)=O)C2 (stereo not given)  -73.6%
6. Cc1cc(CN2C[C@@H]3COC[C@@H](C(=O)N4CCCCO4)[C@@H]3C2)oc1C  -72.8%
7. CN1CCC2(CC1)CN(C(=O)c1cccnc1)Cc1ccccc12  -66.2%
8. COCC(NC(=O)c1cn2ccsc2n1)c1ccnn1C (stereo not given)  -47.8%
9. COc1cccc2ccn(CC(=O)NC(C)C)c12  -37%
10. OCCN1CCN(Cc2coc(-c3cccc(Cl)c3)n2)CC1  -21.6%
11. COc1cccc(-c2nc(CNCCCn3cccn3)cs2)c1  -19.7%
12. Cc1nc(C)n(CC2CCCN(CC(=O)Nc3nnc(C)s3)C2)n1 (stereo not given)  -18.9%
13. COCc1noc(-c2ccc(N(C)Cc3cc(C)no3)nc2)n1  -17.2%
14. COc1nccc(N2CCN(Cc3ccc(C)cc3)C(=O)C2)c1C#N  -16.5%
15. COc1ccc(C(CO)NC(=O)Nc2cccnc2)cc1 (stereo not given)  -15.7%
16. COc1ncccc1CN1CCc2[nH]cnc2C1CCSC (stereo not given)  -13.7%
17. c1ccc(-n2nc(CNC3CCc4ncnn4C3)c3c2CCC3)cc1 (stereo not given)  -12.9%
18. CC(c1cccc(S(N)(=O)=O)c1)N(C)CCc1ccccc1 (stereo not given)  -12%
19. CNc1c(NCc2ccco2)c(=O)c1=O  -10.6%
20. Cc1ncc(CNC(=O)Nc2cc(C(F)(F)F)c[nH]c2=O)s1  -10.2%
21. O=C(Cn1nc2c(cc1=O)CSCC2)NC(Cc1ccccc1)C(=O)O (stereo not given)  -10.1%
22. O=C(NCc1ccc2c(c1)OCO2)c1ccc(N2CCCCC2)nn1  -9.7%
23. CCC(CC)C(=O)N1CCN(Cc2cc(=O)c3ccccc3[nH]2)CC1  -9.55%
24. CCCc1nc(N2CCN(CC)CC2)c2c(n1)c(C)nn2CC  -9.41%
25. CCCc1nc(C)c(C(=O)NCC2CCN(C3CC3)C2)s1 (stereo not given)  -9.34%
26. c1cncc(CNC2CCc3ncnn3C2)c1 (stereo not given)  -7.91%
27. Cn1cc(CN2C[C@@H]3[C@@H](C2)OCC(=O)N3Cc2ccncc2)cn1  -7.9%
28. O=C(NCC1CCC1)c1cccc(CN2CCS(=O)(=O)CC2)c1  -7.89%
29. O=C(c1cccn1Cc1cccs1)N1CCN2CCCCC2C1 (stereo not given)  -7.42%
30. Cc1ccc(CC(=O)N2CCCC(c3cc(C)[nH]n3)C2)cn1 (stereo not given)  -7.2%
31. Cc1cc(C(=O)N2CCCC(C(=O)c3cccs3)C2)c(=O)[nH]c1C (stereo not given)  -7.01%
32. O=C1CC(c2cccnc2)C2(CCN(C(=O)c3ccncc3)CC2)N1 (stereo not given)  -6.64%
33. Clc1ccccc1C1(c2ccnc(-c3ncccn3)n2)CCNCC1  -6.28%
34. CN1CCOC(CNC(=O)COc2ccc(F)cc2F)C1 (stereo not given)  -5.51%
35. Cc1ccoc1C(=O)N1C[C@H](OCc2cccnc2)[C@H]2OCCC[C@H]21  -5.28%
36. CC(C)c1nccn1C(C)C(=O)NCc1noc(Cc2cccs2)n1 (stereo not given)  -4.91%
37. CN(C)Cc1cc(=O)n2c(n1)CN(C(=O)Cc1ccsc1)CCC2  -4.43%
38. CN(Cc1nc2ccccc2n1C)CC1CCCN1c1cccnn1 (stereo not given)  -4.41%
39. O=C(NCC1CCOC1)N1CCN(Cc2ccc3c(c2)OCO3)CC1 (stereo not given)  -4.33%
40. CC(C)c1nn(C)c(N2CCOCC2)c1CNCC(=O)N(C)C  -4.3%
41. CCOCC1CN(S(=O)(=O)N(C)C)Cc2cnn(C)c21 (stereo not given)  -4.2%
42. COCc1nnc(NC(=O)CN2C(=O)c3ccccc3NC2C(C)C)s1 (stereo not given)  -4.19%
43. CN(C)CC(=O)N1CCc2onc(Cn3cccn3)c2C1  -3.83%
44. CC(C)N1C[C@H](O)C[C@H]1c1nc(-c2ccc(OC(F)(F)F)cc2)no1  -3.72%
45. CC1=Nc2c(c(O)nn2C(C)C)C(c2cn(C)nc2C)S1 (stereo not given)  -3.53%
46. O=C1CC(c2ccncc2)C2(CCN(C(=O)NC3CC3)CC2)N1 (stereo not given)  -3.46%
47. O=C(NCc1cc[nH]n1)N1CCN(c2ncccn2)CC1  -3.29%
48. O=C(CN1CCC(c2ccnn2CCO)CC1)NCC1CC1  -3.25%
49. CCCn1ccnc1-c1cccc(NC2CCOC2)c1 (stereo not given)  -3.1%
50. CCCc1n[nH]c(C2CN(C(=O)c3cccc4[nH]ncc34)CCO2)n1 (stereo not given)  -2.87%
51. CCc1ncc(C(=O)N2CCCCC2Cn2cccn2)s1 (stereo not given)  -2.48%
52. C[C@@H](N)C(=O)N1CC2(CCNCC2)c2cc(Cl)ccc21  -2.42%
53. CCN(Cc1noc(C2CC2)n1)Cc1ccc(C#N)cc1F  -1.74%
54. CCN1CCN(C(=O)CCC2CCN(C(=O)CCSC)CC2)CC1  -1.56%
55. CN1C(=O)CCCC12CCCN(C(=O)c1cc(F)cc(F)c1)C2 (stereo not given)  -1.54%
56. O=C1NCCN1C1CCN(Cc2coc(-c3ccccc3)n2)CC1  -1.54%
57. CC(=O)Nc1ccsc1C(=O)N1CC[C@H]2CC[C@@H](C1)N2C  -1.47%
58. Cc1ccc(-c2ccnc(N[C@H]3COC[C@@H]3N3CCCC3)n2)c(C)n1  -1.45%
59. c1cnc(N2CCO[C@@H]3CN(Cc4ccoc4)C[C@@H]3C2)nc1  -1.36%
60. CC(C)NC(=O)[C@@]12CCO[C@@H]1CCN(Cc1ccc3c(c1)OCO3)C2  -1.34%
61. Fc1cccc(-c2noc3c2CN(Cc2cncn2C2CC2)CC3)c1  -1.24%
62. N#Cc1cccc(N2CC3(CCN(C(=O)NC4CC4)C3)CC2=O)c1 (stereo not given)  -0.987%
63. CN(C)CCOCC1CN(Cc2cccs2)Cc2ccnn2C1 (stereo not given)  -0.903%
64. CC1CCc2nc(NS(=O)(=O)c3cnn(C)c3)sc2C1 (stereo not given)  -0.842%
65. O=S(=O)(N1CCCC1)N1CCN(CC2CCCO2)CC1 (stereo not given)  -0.185%
66. Cc1cccc2nc(C(=O)N3CCC4(CCC(=O)N(C)C4)CC3)c(F)n12  -0.103%
67. O=C1N(Cc2ccccc2F)CCCC12CCN(C1CCSCC1)C2 (stereo not given)  0.0366%
68. CNc1ncccc1CN1CCN(C)CC(C(N)=O)C1 (stereo not given)  0.106%
69. CS(=O)(=O)NC[C@@H]1OC[C@H]2CN(C(=O)c3ccc[nH]3)CC[C@H]21  0.253%
70. CC(=O)N1CCCC(c2nnc3n2CCN(C(=O)C2CCCCC2)C3)C1 (stereo not given)  0.685%
71. Cc1ccc2nc(C)c(C)c(C(=O)N3CCC4(CCO4)CC3)c2c1  0.707%
72. Cc1noc(-c2ccc(-n3ncc(C(=O)O)c3C)nc2)n1  0.748%
73. CCn1ccnc1CN1CCOC(CNc2cccnn2)C1 (stereo not given)  0.762%
74. NC(=O)COc1ccc(CN2CCNC(C(=O)NC3CC3)C2)cc1Cl (stereo not given)  0.887%
75. Cc1nccn1CCC1CCCCN1Cc1cnc(N(C)C)nc1 (stereo not given)  1.45%
76. CCN1CCC2(CC1)NC(=O)c1cc(Br)ccc1-n1nnnc12  1.47%
77. CN(C(=O)CN1CCC(c2cc3ccccc3[nH]2)CC1)C1CC1  1.95%
78. COCCN1CCCN(C(=O)c2oc(C)nc2C)CC1  2.04%
79. CC(C)c1ncc2c(n1)CN(Cc1nc(-c3ccsc3)no1)CC2  2.05%
80. COCCN1CC(c2nc(CC3CCN(C)CC3)no2)CCC1=O (stereo not given)  2.06%
81. CC(C)OCCN1CCN(C(C)c2nc(C3CC3)no2)CC1 (stereo not given)  2.07%
82. O=C(CCc1cnn(-c2ccccc2)c1)N1CCCC(n2cccn2)C1 (stereo not given)  2.1%
83. CCc1nc(N2CCCN(c3ncccn3)CC2)c2cnn(C)c2n1  2.22%
84. CS(=O)(=O)N1CCCC1C(=O)Nc1cnc2n1CCCC2 (stereo not given)  2.72%
85. Cc1oncc1C(=O)N1CC[C@H]2[C@H](C[C@@H](CN(C)C)N2CC2CC2)C1  2.84%
86. O=C(Cc1ccncc1)N1C[C@@H]2CC[C@H]1CN(Cc1cccnc1)C2  2.89%
87. CC(C)c1nnc(CN2CCN(C(C)c3nc(C4CC4)no3)CC2)o1 (stereo not given)  3.48%
88. Cc1cccc(-c2noc(C)c2C(=O)NC2CCCOC2)c1 (stereo not given)  5.2%
89. CN(CC(=O)c1ccc2[nH]c(=O)[nH]c2c1)Cc1ccc2c(c1)OCO2  5.34%
90. CCN(CC)C(=O)C(c1ccccc1)N1CCn2c(C)nnc2C1 (stereo not given)  5.57%
91. CN(C)c1cc(C2CCCN2)ccn1 (stereo not given)  5.8%
92. COc1ncc(NCc2cccc(C#N)c2)cc1C(N)=O  5.85%
93. CN(C)C(=O)CN1C(=O)CCC12CCN(Cc1cccn1C)CC2  6.45%
94. CCc1nc(NCC(=O)N2CCOCC2)c2c(n1)c(C)nn2CC  7.05%
95. CCc1ocnc1C(=O)N1CCOC(c2nc(C(C)C)n[nH]2)C1 (stereo not given)  7.43%
96. CC(=O)N1CCCN(Cc2cc(F)cc(Br)c2)CC1  7.72%
97. CC1c2ncc(CN3CCN(C)CC3)n2CCN1Cc1cnn(C)c1 (stereo not given)  7.77%
98. CN1CCCC1CCNC(=O)c1ccccc1-n1cnc(CN)c1 (stereo not given)  8.6%
99. CC(C)n1cc(S(=O)(=O)N2CCCCCC2)cn1  10%
100. Cc1cc2nccc(C3CCCN(C(=O)c4cnccn4)C3)n2n1 (stereo not given)  10.5%
101. Cc1cc(NC(=O)N2CCOCC2)nn1-c1ccccc1Cl  11.1%
102. N#Cc1ccc(C(=O)N2CCCC3(C=Cc4ccccc4O3)CC2)cn1 (stereo not given)  11.8%
103. Cc1ccc(C)c(-n2cc(CN3CCOCC3)c(-c3ccccc3)n2)c1  13.1%
104. CCSc1cc(C(=O)NC2CCN(C(=O)c3ccccc3)CC2)ccn1  13.5%
105. CNS(=O)(=O)CC(=O)NC(C)Cc1ccccc1Br (stereo not given)  13.7%
106. Cc1cccc(-n2ncc3c2CCCC3NCc2cnn(C)c2C)c1C (stereo not given)  13.8%
107. CCNC(=O)NC(C)c1nc(-c2ccc(Br)cc2)no1 (stereo not given)  14.7%
108. COCCCN(Cc1ccccc1Cl)C1CCS(=O)(=O)C1 (stereo not given)  17.1%
109. CCc1ccc(CN2CCc3[nH]nc(C(=O)N4CCNC(=O)C4)c3C2)o1  17.5%
110. N#Cc1cccc(CN(CCO)Cc2ccsc2)c1  19.6%
